Reference: ChEMBL document CHEMBL3856188, “Usnic Acid Derivatives with Cytotoxic and Antifungal Activities from the Lichen Usnea longissima” (J Nat Prod, 2016)
pIC50: −log10 of the molar value. Values after ≈ are worked out from the molar mass of the structure shown.

Columns and labels:
[1] = tested on: Trichophyton rubrum; assay: Antimicrobial activity against Trichophyton rubrum after 4 days by microdilution method; type: functional; conditions: 96 h
[2] = Cytotoxicity against human HepG2 cells assessed as cell growth inhibition after 48 hrs by MTT assay; type: functional, cell-based; conditions: HepG2, 48 h
Summary of the method: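 HepG2 cells seeded at 3 × 10^3 cells/well in DMEM with 10% FBS and grown 24 h, then exposed to compound for 48 h. MTT (5 mg/mL in PBS) added for 3 h, supernatant removed, formazan dissolved in DMSO with 10 min shaking, and OD read at 490 nm. Methotrexate served as positive control. Values given as IC50.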

Row | MIC50 [1] | Compound | pIC50 [2]
1 | > 200 µM | CCOC(=O)CCCN/C(C)=C1\C(=O)C=C2Oc3c(C(C)=O)c(O)c(C)c(O)c3[C@@]2(C)C1=O | –
2 | > 200 µM | CC(=O)C1=C(O)C=C2Oc3c(C(C)=O)c(O)c(C)c(O)c3[C@@]2(C)C1=O [(+)-USNIC ACID] | –
3 | > 200 µM | COC(=O)CCCN/C(C)=C1\C(=O)C=C2Oc3c(C(C)=O)c(O)c(C)c(O)c3[C@@]2(C)C1=O | –
4 | 41 µM (≈ 16 µg/mL) | CCO[C@@]12CC(O)=C(C(C)=O)C(=O)[C@]1(C)c1c(O)c(C)c(O)c(C(C)=O)c1O2 | –
5 | 41 µM (≈ 16 µg/mL) | CCO[C@@]12CC(O)=C(C(C)=O)C(=O)[C@]1(C)c1c(O)c(C(C)=O)c(O)c(C)c1O2 | 4.27

Second part, the molecule before the results:

Row | Compound | MIC50 [1] | pIC50 [2]
6 | CCO[C@@]12CC(=O)/C(=C(/C)N)C(=O)[C@]1(C)c1c(O)c(C(C)=O)c(O)c(C)c1O2 | > 200 µM | –
7 | CCO[C@@]12CC(=O)/C(=C(/C)N)C(=O)[C@]1(C)c1c(O)c(C)c(O)c(C(C)=O)c1O2 | > 200 µM | 4.30
8 | CCOC(=O)CCCN/C(C)=C1\C(=O)C[C@@]2(OCC)Oc3c(C(C)=O)c(O)c(C)c(O)c3[C@@]2(C)C1=O | > 200 µM | –
9 | CN(Cc1cnc2nc(N)nc(N)c2n1)c1ccc(C(=O)N[C@@H](CCC(=O)O)C(=O)O)cc1 [METHOTREXATE] | – | 4.80
